Data taken from ChEMBL document CHEMBL1157373, “Dual targeting of DNA gyrase and topoisomerase IV: target interactions of heteroaryl isothiazolones in Staphylococcus aureus” (Antimicrob Agents Chemother, 2007).
pIC50: −log10 of the molar value. In brackets after ≈: the same amount, converted by molar mass.

Tests used:
Staphylococcus aureus [1] = assay: Antibacterial activity against Staphylococcus aureus ACH-0201 isolate with gyrA Ser84Leu, Glu88Val and grlA Ser80Phe, Ala116Val mutant after 24 hrs by broth microdilution method; type: functional
Staphylococcus aureus [2] = assay: Antibacterial activity against Staphylococcus aureus ACH-0141 isolate with gyrA Ser84Leu, Glu88Val and grlA Ser80Phe, Ala116Val mutant after 24 hrs by broth microdilution method; type: functional
Staphylococcus aureus [3] = assay: Antibacterial activity against Staphylococcus aureus ATCC 33591 isolate after 24 hrs by broth microdilution method; type: functional; conditions: ATCC 33591, 24 h
In short: (§1)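 Broth microdilution per CLSI guidelines. MIC taken as the lowest concentration preventing visible growth at 24 h. Each MIC determined at least twice.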

Staphylococcus aureus [4] = assay: Antibacterial activity against Staphylococcus aureus NY2746 isolate with gyrA Ser84Leu and grlA Ser80Phe mutant after 24 hrs by broth microdilution method; type: functional
Staphylococcus aureus [5] = assay: Antibacterial activity against Staphylococcus aureus ATCC 700699 isolate with gyrA Ser84Leu, Glu409Lys and grlA Ser80Phe mutant after 24 hrs by broth microdilution method; type: functional; conditions: ATCC 700699, 24 h
Staphylococcus aureus [6] = assay: Antibacterial activity against Staphylococcus aureus BSA643 isolate with gyrA Ser84Leu and grlA Ser80Tyr, Glu84Gly mutant after 24 hrs by broth microdilution method; type: functional
Staphylococcus aureus [7] = assay: Antibacterial activity against Staphylococcus aureus ACH-0231 isolate with gyrA Ser84Leu, Glu88Lys and grlA Ser80Tyr, Glu84Gly mutant after 24 hrs by broth microdilution method; type: functional
Staphylococcus aureus [8] = assay: Antibacterial activity against Staphylococcus aureus ATCC 29213 assessed as doubling time of bacterial growth at 1 ug/ml; type: functional
In short: (§2)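 Overnight cultures in MH or Mueller-Hinton II medium at 37°C with aeration were diluted to OD625 of about 0.05. Turbidity was read every 30 min over the first 7 h. Doubling time was estimated from log OD625 versus time growth curves.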

Staphylococcus aureus [9] = assay: Antibacterial activity against Staphylococcus aureus ACH-0126 isolate with gyrA Ser84Leu and grlA Ser80Phe mutant assessed as doubling time of bacterial growth at 1 ug/ml; type: functional; in short: as §2
Staphylococcus aureus [10] = assay: Antibacterial activity against Staphylococcus aureus ACH-0186 isolate with gyrA Ser84Leu and grlA Ser80Phe mutant assessed as doubling time of bacterial growth at 1 ug/ml; type: functional; in short: as §2
Staphylococcus aureus [11] = assay: Antibacterial activity against Staphylococcus aureus ACH-0192 isolate with gyrA Ser84Leu and grlA Ser80Phe, Ala116Val mutant assessed as doubling time of bacterial growth at 1 ug/ml; type: functional; in short: as §2
Staphylococcus aureus [12] = assay: Antibacterial activity against Staphylococcus aureus ACH-0203 isolate with gyrA Ser84Leu and grlA Ser80Phe, Ala116Val mutant assessed as doubling time of bacterial growth at 1 ug/ml; type: functional; in short: as §2
Staphylococcus aureus [13] = assay: Antibacterial activity against Staphylococcus aureus ACH-0129 isolate with gyrA Ser84Leu, Glu88Val and grlA Ser80Phe, Ala116Val mutant assessed as doubling time of bacterial growth at 1 ug/ml; type: functional; in short: as §2
Staphylococcus aureus [14] = assay: Antibacterial activity against Staphylococcus aureus ACH-0130 isolate with gyrA Ser84Leu, Glu88Val and grlA Ser80Phe, Ala116Val mutant assessed as doubling time of bacterial growth at 1 ug/ml; type: functional; in short: as §2
Staphylococcus aureus [15] = assay: Antibacterial activity against Staphylococcus aureus ACH-0201 isolate with gyrA Ser84Leu, Glu88Val and grlA Ser80Phe, Ala116Val mutant assessed as doubling time of bacterial growth at 1 ug/ml; type: functional; in short: as §2
Staphylococcus aureus [16] = assay: Antibacterial activity against Staphylococcus aureus ACH-0141 isolate with gyrA Ser84Leu, Glu88Val and grlA Ser80Phe, Ala116Val mutant assessed as doubling time of bacterial growth at 1 ug/ml; type: functional; in short: as §2
Staphylococcus aureus [17] = assay: Antibacterial activity against Staphylococcus aureus NY2746 isolate with gyrA Ser84Leu and grlA Ser80Phe mutant assessed as doubling time of bacterial growth at 1 ug/ml; type: functional; in short: as §2
Staphylococcus aureus [18] = assay: Antibacterial activity against Staphylococcus aureus ATCC 700699 isolate with gyrA Ser84Leu, Glu409Lys and grlA Ser80Phe mutant assessed as doubling time of bacterial growth at 1 ug/ml; type: functional; in short: as §2
Staphylococcus aureus [19] = assay: Antibacterial activity against Staphylococcus aureus BSA643 isolate with gyrA Ser84Leu and grlA Ser80Tyr, Glu84Gly mutant assessed as doubling time of bacterial growth at 1 ug/ml; type: functional; in short: as §2
Staphylococcus aureus [20] = assay: Antibacterial activity against Staphylococcus aureus ACH-0231 isolate with gyrA Ser84Leu, Glu88Lys and grlA Ser80Tyr, Glu84Gly mutant assessed as doubling time of bacterial growth at 1 ug/ml; type: functional; in short: as §2
DNA gyrase subunit A = DNA gyrase subunit A (Staphylococcus aureus, UniProt P20831, S84L); assay: Inhibition of Staphylococcus aureus DNA gyrase gyrA S84L mutant supercoiling activity assessed as effect on conversion of relaxed pBR322 DNA to supercoiled form
[21] = Inhibition of Staphylococcus aureus wild-type topoisomerase 4 decatenation activity assessed as unlinking of DNA microcircles from kinetoplast DNA
In short: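 S. aureus topo IV reconstituted from His-purified recombinant GrlA and GrlB (E. coli BL21(DE3)pLysS expression), mixed 1:1 molar on ice 10 min. 0.1 μg catenated kDNA with 2 U enzyme, 30 min at 37°C in 1 mM ATP, 5 mM DTT, 5 mM MgCl2, 50 μg/ml BSA, 50 mM Tris-HCl pH 7.5, 250 mM potassium glutamate. Products on 1% agarose gel, ethidium-stained, quantitated; IC50 by nonlinear regression.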

[22] = Inhibition of Staphylococcus aureus […] topoisomerase 4 grlA S80F mutant decatenation activity assessed as unlinking of DNA microcircles from kinetoplast DNA
In short: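 Recombinant S. aureus GrlA (Ser80Phe) and GrlB were mixed 1:1 molar on ice for 10 min. kDNA (0.1 μg) with 2 U enzyme, 30 min at 37°C, in 1 mM ATP, 5 mM MgCl2, 250 mM K-glutamate, 50 mM Tris pH 7.5. Reactions stopped with EDTA, run on 1% agarose-TBE and ethidium-stained, minicircles quantitated. IC50 by nonlinear regression.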

Staphylococcus aureus [23] = assay: Antibacterial activity against Staphylococcus aureus ATCC 29213 after 24 hrs by broth microdilution method; type: functional; conditions: ATCC 29213, 24 h; in short: as §1
Staphylococcus aureus [24] = assay: Antibacterial activity against Staphylococcus aureus ACH-0204 isolate with gyrA Ser84Leu mutant after 24 hrs by broth microdilution method; type: functional; in short: as §1
Staphylococcus aureus [25] = assay: Antibacterial activity against Staphylococcus aureus ACH-0206 isolate with gyrA Ser84Leu mutant after 24 hrs by broth microdilution method; type: functional; in short: as §1
Staphylococcus aureus [26] = assay: Antibacterial activity against Staphylococcus aureus ACH-0221 isolate with gyrA Ser84Leu mutant after 24 hrs by broth microdilution method; type: functional; in short: as §1
Staphylococcus aureus [27] = assay: Antibacterial activity against Staphylococcus aureus ACH-0216 isolate with grlA Ser80Phe mutant after 24 hrs by broth microdilution method; type: functional; in short: as §1
Staphylococcus aureus [28] = assay: Antibacterial activity against Staphylococcus aureus ACH-0218 isolate with grlA Glu84Lys mutant after 24 hrs by broth microdilution method; type: functional; in short: as §1
Staphylococcus aureus [29] = assay: Antibacterial activity against Staphylococcus aureus ACH-0126 isolate with gyrA Ser84Leu and grlA Ser80Phe mutant after 24 hrs by broth microdilution method; type: functional
Staphylococcus aureus [30] = assay: Antibacterial activity against Staphylococcus aureus ACH-0210 isolate with gyrA Ser84Leu and grlA Ser80Phe mutant after 24 hrs by broth microdilution method; type: functional
Staphylococcus aureus [31] = assay: Antibacterial activity against Staphylococcus aureus ACH-0186 isolate with gyrA Ser84Leu and grlA Ser80Phe, Ala116Val mutant after 24 hrs by broth microdilution method; type: functional
Staphylococcus aureus [32] = assay: Antibacterial activity against Staphylococcus aureus ACH-0192 isolate with gyrA Ser84Leu and grlA Ser80Phe, Ala116Val mutant after 24 hrs by broth microdilution method; type: functional
Staphylococcus aureus [33] = assay: Antibacterial activity against Staphylococcus aureus ACH-0203 isolate with gyrA Ser84Leu and grlA Ser80Phe, Ala116Val mutant after 24 hrs by broth microdilution method; type: functional; in short: as §1
Staphylococcus aureus [34] = assay: (§3) Antibacterial activity against Staphylococcus aureus ACH-0129 isolate with gyrA Ser84Leu, Glu88Val and grlA Ser80Phe, Ala116Val mutant after 24 hrs by broth microdilution method; type: functional
Staphylococcus aureus [35] = assay: as §3; type: functional; remark: listed apart in the source
Staphylococcus aureus [36] = assay: Antibacterial activity against Staphylococcus aureus BSA678 isolate with gyrA Ser84Leu, Ser85Pro and grlA Ser80Phe, Glu84Lys mutant after 24 hrs by broth microdilution method
Staphylococcus aureus [37] = assay: Antibacterial activity against Staphylococcus aureus BSA678 isolate with gyrA Ser84Leu, Ser85Pro and grlA Ser80Phe, Glu84Lys mutant assessed as doubling time of bacterial growth at 1 ug/ml

Q: With `COc1c(-c2ccnc(C)c2)c(F)cc2c(=O)c3c(=O)[nH]sc3n(C3CC3)c12` as the compound, how does the MIC (Staphylococcus aureus [1]) read?
A: 2 µg/mL (≈ 5.03 µM)

Q: And the MIC (Staphylococcus aureus [2])?
A: 2 µg/mL (≈ 5.03 µM)

Q: What about the MIC (Staphylococcus aureus [3]) of the same compound?
A: 0.004 µg/mL (≈ 0.0101 µM)

Q: And the MIC (Staphylococcus aureus [4])?
A: 0.25 µg/mL (≈ 0.629 µM)

Q: And the MIC (Staphylococcus aureus [5])?
A: 0.25 µg/mL (≈ 0.629 µM)

Q: What about the MIC (Staphylococcus aureus [6]) of the same compound?
A: 0.125 µg/mL (≈ 0.315 µM)

Q: What about the MIC (Staphylococcus aureus [7]) of the same compound?
A: 2 µg/mL (≈ 5.03 µM)

Q: What about the Time (Staphylococcus aureus [8]) of the same compound?
A: 30 min

Q: What about the Time (Staphylococcus aureus [9]) of the same compound?
A: 34 min

Q: What about the Time (Staphylococcus aureus [10]) of the same compound?
A: 34 min

Q: What about the Time (Staphylococcus aureus [11]) of the same compound?
A: 121 min

Q: And the Time (Staphylococcus aureus [12])?
A: 338 min

Q: What about the Time (Staphylococcus aureus [13]) of the same compound?
A: 40 min

Q: And the Time (Staphylococcus aureus [14])?
A: 52 min

Q: What about the Time (Staphylococcus aureus [15]) of the same compound?
A: 180 min

Q: What about the Time (Staphylococcus aureus [16]) of the same compound?
A: 340 min

Q: And the Time (Staphylococcus aureus [17])?
A: 33 min

Q: What about the Time (Staphylococcus aureus [18]) of the same compound?
A: 39 min

Q: What about the Time (Staphylococcus aureus [19]) of the same compound?
A: 38 min

Q: What about the Time (Staphylococcus aureus [20]) of the same compound?
A: 35 min

Q: And the pIC50 (DNA gyrase subunit A)?
A: 4.28

Q: And the pIC50 [21]?
A: 6.00

Q: And the pIC50 [22]?
A: 4.80

Q: What about the MIC (Staphylococcus aureus [23]) of the same compound?
A: 0.004 µg/mL (≈ 0.0101 µM)

Q: What about the MIC (Staphylococcus aureus [24]) of the same compound?
A: 0.016 µg/mL (≈ 0.0403 µM)

Q: And the MIC (Staphylococcus aureus [25])?
A: 0.015 µg/mL (≈ 0.0377 µM)

Q: And the MIC (Staphylococcus aureus [26])?
A: 0.03 µg/mL (≈ 0.0755 µM)

Q: And the MIC (Staphylococcus aureus [27])?
A: 0.008 µg/mL (≈ 0.0201 µM)

Q: And the MIC (Staphylococcus aureus [28])?
A: 0.008 µg/mL (≈ 0.0201 µM)

Q: What about the MIC (Staphylococcus aureus [29]) of the same compound?
A: 0.125 µg/mL (≈ 0.315 µM)

Q: And the MIC (Staphylococcus aureus [30])?
A: 0.125 µg/mL (≈ 0.315 µM)

Q: And the MIC (Staphylococcus aureus [31])?
A: 0.5 µg/mL (≈ 1.26 µM)

Q: And the MIC (Staphylococcus aureus [32])?
A: 0.5 µg/mL (≈ 1.26 µM)

Q: What about the MIC (Staphylococcus aureus [33]) of the same compound?
A: 1 µg/mL (≈ 2.52 µM)

Q: What about the MIC (Staphylococcus aureus [34]) of the same compound?
A: 0.5 µg/mL (≈ 1.26 µM)

Q: And the MIC (Staphylococcus aureus [35])?
A: 0.5 µg/mL (≈ 1.26 µM)

Q: And the MIC (Staphylococcus aureus [36])?
A: 0.5 µg/mL (≈ 1.26 µM)

Q: What about the Time (Staphylococcus aureus [37]) of the same compound?
A: 42 min
